In ChEMBL document CHEMBL1130179, “DNA gyrase inhibitory and antimicrobial activities of some diphenic acid monohydroxamides” (J Med Chem, 1997):
In brackets after ≈: the same amount, converted by molar mass. Peptide text beside a SMILES is read from it.

Assays:
[1] = test system: Staphylococcus epidermidis; assay: Minimum inhibitory concentration of compound against OC2603 Staphylococcus epidermidis strain; type: functional
How it was run: (§1)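 Broth microdilution in Luria broth for Gram-positives, 2-fold series 0.015–1000 µg/mL, inoculum about 5 × 10^5 CFU/mL. Incubated overnight at 35 °C; MIC = lowest well concentration with no visible growth.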

Escherichia coli [2] = assay: Minimum inhibitory concentration of compound against Escherichia coli; type: functional
How it was run: (§2)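 Broth microdilution in Mueller Hinton broth for Gram-negatives, 2-fold series 0.015–1000 µg/mL, inoculum about 5 × 10^5 CFU/mL. Incubated overnight at 35 °C; MIC = lowest well with no visible growth. Some tests included polymyxin B nonapeptide at a level with no antibacterial activity of its own, compared with PMBN-free controls.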

Escherichia coli [3] = assay: Minimum inhibitory concentration of compound against KL-16 Escherichia coli strain; type: functional; how it was run: as §2
Staphylococcus aureus = assay: Minimum inhibitory concentration of compound against OC6538 Staphylococcus aureus strain; type: functional; how it was run: as §1
[4] = test system: DNA gyrase (Escherichia coli); assay: Inhibition of cleavable complex ability of DNA gyrase in Escherichia coli
Escherichia coli [5] = assay: Minimum inhibitory concentration of compound against Escherichia coli KL-16 strain; type: functional; how it was run: as §2

MIC [1] [µg/mL] | MIC (Escherichia coli [2]) [µg/mL] | MIC (Escherichia coli [3]) [µg/mL] | MIC (Staphylococcus aureus) [µg/mL] | MIC (Escherichia coli [5]) [µg/mL] | Structure (SMILES) | CC50 [4] [µg/mL]
31.2 (≈ 67.7 µM) | 31.2 (≈ 67.6 µM) | > 1000 | 31.2 (≈ 67.7 µM) |  | CC(c1ccc2c(ccc3ccccc32)c1)N(O)C(=O)c1ccccc1-c1ccccc1C(=O)O (stereo not drawn) | 97.7 (≈ 212 µM)
62.5 (≈ 130 µM) | > 1000 | > 1000 | 62.5 (≈ 130 µM) |  | CC(c1ccc2c(c1)Nc1ccccc1S2)N(O)C(=O)c1ccccc1-c1ccccc1C(=O)O (stereo not drawn) | 750 (≈ 1550 µM)
1000 (≈ 2770 µM) | 1000 (≈ 2770 µM) | > 1000 | 1000 (≈ 2770 µM) |  | CC(c1ccccc1)N(O)C(=O)c1ccccc1-c1ccccc1C(=O)O (stereo not drawn) | 
15.6 (≈ 32.7 µM) | > 1000 | > 1000 | 15.6 (≈ 32.7 µM) |  | CC(c1ccc2oc(-c3ccccc3)cc2c1)N(O)C(=O)c1ccccc1-c1ccccc1C(=O)O (stereo not drawn) | 62.5 (≈ 131 µM)

The remaining lines, values behind:

Structure (SMILES) | MIC [1] [µg/mL] | MIC (Escherichia coli [2]) [µg/mL] | MIC (Escherichia coli [3]) [µg/mL] | MIC (Staphylococcus aureus) [µg/mL] | MIC (Escherichia coli [5]) [µg/mL] | CC50 [4] [µg/mL]
CC(c1ccc(N2CCN(c3ccccc3)CC2)cc1)N(O)C(=O)c1ccccc1-c1ccccc1C(=O)O (stereo not drawn) | 500 (≈ 959 µM) | > 1000 | > 1000 | 500 (≈ 959 µM) |  | 
COc1cc(C(C)N(O)C(=O)c2ccccc2-c2ccccc2C(=O)O)cc(OC)c1OC (stereo not drawn) | 1000 (≈ 2210 µM) | > 1000 | > 1000 | 1000 (≈ 2210 µM) |  | 
CC(C)C[C@@H]1NC(=O)[C@@H](Cc2ccccc2)NC(=O)[C@H](CCN)NC(=O)[C@@H](NC(=O)[C@H](CCN)NC(=O)[C@@H](N)[C@@H](C)O)CCNC(=O)[C@H]([C@@H](C)O)NC(=O)[C@H](CCN)NC(=O)[C@H](CCN)NC1=O (HELM PEPTIDE1{T.[Dab].[Dab].[Dab].[dF].L.[Dab].[Dab].T}$PEPTIDE1,PEPTIDE1,3:R3-9:R2$$$V2.0) |  | 500 (≈ 519 µM) |  |  | > 500 | 
CCn1cc(C(=O)O)c(=O)c2ccc(C)nc21 [NALIDIXIC ACID] | 250 (≈ 1080 µM) | 1 (≈ 4.31 µM) | 8 (≈ 34.4 µM) | 500 (≈ 2150 µM) |  | 
